Article PMC4871731 (Nature chemical biology, 2016)
Peptide text beside a SMILES is read from it. * marks the point of attachment. Cbz = O=C(OCc1ccccc1)*

Tests used:
CLRN1 mRNA = test: Reverse transcription and quantitative PCR in D6 cells; type: cell-based, human; details: 24 h, O03 16.8 µM, bortezomib 50 nM
Procedure, shortened: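 D6 cells at 70% confluency were treated in triplicate for 24 h with 50 nM bortezomib, 16.8 µM test compound, or 0.25% DMSO. Total RNA was isolated with TRIzol. 5 µg RNA was DNase I-treated and reverse-transcribed with M-MLV using a mix of dT12, dT15 and dT18 primers (10 µM each), followed by quantitative PCR.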

human CLRN1^N48K [1] = target: T1, human CLRN1^N48K (Homo sapiens, UniProt P58418, N48K); test: Automated HTS, D6 cell-based immunofluorescence assay; details: D6 cell line, 25 nM
T1 sequence (P58418 1-232 N48K): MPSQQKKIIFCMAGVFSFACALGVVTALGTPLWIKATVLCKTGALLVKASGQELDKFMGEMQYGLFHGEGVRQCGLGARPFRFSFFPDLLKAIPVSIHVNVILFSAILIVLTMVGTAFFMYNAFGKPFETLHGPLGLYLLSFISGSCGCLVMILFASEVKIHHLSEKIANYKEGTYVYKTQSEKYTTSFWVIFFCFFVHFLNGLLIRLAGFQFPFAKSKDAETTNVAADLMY
Procedure, shortened: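 Primary screen of about 50,000 library compounds. Cells were fixed in 4% formaldehyde for 20 min, washed with PBST and stained with anti-HA for 90 min at room temperature. Fluorescence intensity per cell area came from six images per well and was normalised per plate to bortezomib and untreated controls to give percent activity.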

[2] = system: DsRed-Express-DR (reporter for proteasome-mediated protein degradation); test: Dual color; type: cell-based; details: 16.8 µM test compound or 50 nM bortezomib, 24 h, vs no treatment
Procedure, shortened: (§1)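 Cell line stably co-expressing CLRN1N48K-Venus-1D4 and DsRed-Express-DR, grown to 70% confluency. Treatment was 16.8 µM test compound in triplicate for 24 h, with 50 nM bortezomib as positive and DMSO as negative control. Cells were fixed in 4% formaldehyde, washed with PBS and imaged by inverted fluorescence microscopy. Venus and DsRed intensities were quantified in 15 equal-sized cell-containing regions per well, three wells per treatment.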

human CLRN1^N48K [3] = target: T1, human CLRN1^N48K; test: Immunoblotting of CLRN1N48K in D6 cells; type: cell-based; details: 24 h, O03 16.8 µM, B03 16.8 and 1.68 µM, bortezomib 50 nM
Procedure, shortened: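 D6 cells at 70% confluency were treated for 24 h with bortezomib (50 nM) or test compounds at 16.8 µM (one also at 1.68 µM), with DMSO at 0.25% (v/v) final. Lysates were then immunoblotted for CLRN1N48K.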

human CLRN1^N48K-Venus = test: Dual color; type: cell-based; details: 16.8 µM test compound or 50 nM bortezomib, 24 h, vs no treatment
Procedure, shortened: as §1

human CLRN1^N48K [4] = target: T1, human CLRN1^N48K; test: Combined treatment with cycloheximide and washout; type: cell-based; details: for levels of CLRN1^N48K after 6 h treatment (T0): D6 cells, vs DMSO, bortezomib 50 nM, MG132 50 µM, O03 16.8 µM
Procedure, shortened: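 D6 cells at 70% confluency were treated 6 h with bortezomib (50 nM), MG132 (50 µM) or test compound (16.8 µM); […]. Cells were then cultured 6 h more in 100 µM cycloheximide with or without the same agent. In the washout arm, compound-pretreated cells were washed and held 6 h in cycloheximide without compound. Read-out was CLRN1N48K by immunoblot.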

human CLRN1^N48K [5] = target: T1, human CLRN1^N48K; test: Effect of HSP90 inhibition on CLRN1N48K expression; type: cell-based; details: D6 cells, 17-AAG 20 µM applied alone
Procedure, shortened: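 D6 cells were treated for 24 h with 20 µM 17-AAG, test compound (2.90 µM), 50 nM bortezomib, or DMSO vehicle. In one arm, cells were pre-incubated 6 h with 17-AAG before test compound was added for 24 h. Cells were then harvested for CLRN1N48K immunoblotting.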

CC(C)C[C@H](NC(=O)[C@H](Cc1ccccc1)NC(=O)c1cnccn1)B(O)O [bortezomib]
CLRN1^N48K mRNA level (CLRN1 mRNA): not affected | amount of CLRN1^N48K (human CLRN1^N48K [1]): increased amount | DsRed fluorescence [2]: increased both Venus and DsRed | CLRN1^N48K level by immunoblotting (human CLRN1^N48K [3]): increased dramatically | Venus fluorescence (human CLRN1^N48K-Venus): increased both Venus and DsRed | stability of CLRN1^N48K after washout (human CLRN1^N48K [4]; 6 h compound, washout, then 6 h with cycloheximide without compound): effective in stabilizing and protecting CLRN1^N48K from degradation | levels of CLRN1^N48K after 6 h treatment (T0) (human CLRN1^N48K [4]): increased levels of CLRN1^N48K

C=CCNC1=C2C[C@@H](C)C[C@H](OC)[C@H](O)[C@@H](C)/C=C(\C)[C@H](OC(N)=O)[C@@H](OC)/C=C\C=C(/C)C(=O)NC(=CC1=O)C2=O [17-AAG, 17-N-allylamino-17-demethoxygeldanamycin]
amount of CLRN1^N48K (human CLRN1^N48K [5]): did not alter the amount of CLRN1^N48K

CC(C)C[C@@H](C=O)NC(=O)[C@H](CC(C)C)NC(=O)[C@H](CC(C)C)NC(=O)OCc1ccccc1 [MG132] (Cbz-Leu-Leu-Leu-aldehyde)
levels of CLRN1^N48K after 6 h treatment (T0) (human CLRN1^N48K [4]): increased levels of CLRN1^N48K

C[C@@H]1C[C@@H]([C@H](O)CC2CC(=O)NC(=O)C2)C(=O)[C@@H](C)C1 [cycloheximide]
synthesis of CLRN1^N48K (human CLRN1^N48K [4]; 100 µM cycloheximide): confirmed to inhibit the synthesis of CLRN1^N48K
